FN deposit inh – fibronectin deposition inhibition; AID 743247; 350,000 tested, 0.086% active; inhibition, % at 12.6 µM; AH1F fibroblasts, Alexa488-fibronectin deposition fluorescence, overnight;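 active = mean inhibition across replicates of 30% or more, regardless of how many single replicates reach that level; inconclusive = mean under 30% yet at least half of replicates reach 30%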
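Material: AH1F fibroblast monolayer depositing Alexa488-labelled fibronectin into matrix / Amount: 10000 AH1F cells per well / Signal: fluorescence 485/525 nm / Medium: DMEM, 2% serum / Compound: single dose, pinned / Incubation: 1 h cell adhesion before compound, then overnight fibronectin incubation / Reagent: Alexa488-FN, 24 nM final / Read-out: inhibition of fibronectin deposition signal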
rRNA inh HTS – inhibitors of bacterial rRNA selective over humanized ribosomes; GFP signal change (wild-type ribosome), % (concentration not given with the values); 350,000 tested, 1.6% active; E. coli WT GFP vs humanized-ribosome RFP mutants, fluorescence, 24 h; active compounds read low; DMSO median 0, no signal -100;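 active = significant combined selectivity score with lowered wild-type GFP, culture density cut under 30%, mutant RFP and density less affected; inactive = any of these conditions unmet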
DENV2 CPE rescue – protects cells from dengue virus 2 cytopathic effect; DENV2-infected cells, cytopathic effect rescue, plate reader; CPE inhibition, % at 9.99 µM; 350,000 tested, 1.7% active; AID 651640; in the data active = CPE inhibition above about 20%, passing the limit was not always enough; inconclusive = no clear call, values can overlap the other calls; tested in BHK-21 cells
PGC1a acetyl inh – lowers PGC1a acetylation signal in U2OS cells; 350,000 tested, 0.17% active; AID 651687; inhibition, % at 15.6 µM; AlphaScreen anti-acetyl-lysine; with virally co-expressed GCN5 acetyltransferase;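 active = every replicate shows inhibition of at least 40%; inconclusive = mean inhibition at least 40% but some replicate below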
PglD DTNB – inhibitors of Campylobacter jejuni PglD acetyltransferase. 360,000 tested, 0.098% active. inhibition, % at 12.5 µM. purified PglD enzyme, DTNB colorimetric CoA detection; in the data active = inhibition above about 16%, passing the limit was not always enough; inconclusive = no clear call, values can overlap the other calls
Env fusion inh – blocks HIV Env-driven cell-cell fusion. HeLa-JRFL Env/CEM21 cell fusion, luciferase. inhibition, % at 12.3 µM. 360,000 tested, 1.1% active;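 active = mean replicate inhibition score of at least 50 and every replicate individually at or above 50; inconclusive = only one of the two criteria met; inactive = mean below 50 and not all replicates reaching 50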
Of the large screens only hits and unclear results are named; the others gave an inactive call; ! = a repeat was not active. The list is not random: actives were taken first. Their share in the collection is about 3.5%.

COc1ccc(C#Cc2ccc([C@H]3[C@@H](CO)N4CCCCN(C(=O)Nc5ccccc5)C[C@@H]34)cc2)cc1	DENV2 CPE rescue 71 (no result: FN deposit inh, Env fusion inh)
COc1ccccc1NC(=O)N1CCCCN2[C@H](CO)[C@@H](c3ccc(C#Cc4ccccc4)cc3)[C@H]2C1	none (no result: FN deposit inh, Env fusion inh)
COC(=O)C1CCCN1C(C(=O)NC1CCCCC1)c1ccc(Cl)cc1 (stereo not drawn)	Env fusion inh 66
NC(=O)CSc1nnc(-c2cnccn2)n1-c1ccccc1	none (no result: FN deposit inh, rRNA inh HTS, DENV2 CPE rescue, PGC1a acetyl inh, Env fusion inh)
Clc1cccc(Cl)c1COn1nnc2ccccc21	none (no result: FN deposit inh, rRNA inh HTS, DENV2 CPE rescue)
Cn1nc(C(F)(F)F)c(-c2ccc(Br)cc2)c1NC(=O)c1ccco1	rRNA inh HTS -32 (no result: PGC1a acetyl inh)
COc1ccc(NC(=O)Nc2ccc3c(c2)C(=O)N([C@H](C)CO)C[C@H](C)[C@@H](CN(C)C)OCCCC[C@@H](C)O3)cc1	DENV2 CPE rescue inconclusive (no result: FN deposit inh)
CCc1nc2c(OCc3ccc(S(C)(=O)=O)cc3)cccn2c1N(C)C(=O)c1ccccc1F	PGC1a acetyl inh 45
Cc1cc(OCCn2cc(/C(N)=N/O)c3ccccc32)ccc1Cl	rRNA inh HTS -40 (no result: FN deposit inh, DENV2 CPE rescue, Env fusion inh)
COc1ccc(-c2ccc(C3[C@H]4CNC[C@@H]3N4Cc3cc(F)ccc3F)cc2)cc1 (stereo partly drawn)	none (no result: PGC1a acetyl inh, PglD DTNB, Env fusion inh)
COC(=O)c1nn(-c2ccc(OC)cc2)c(=O)cc1Oc1ccccc1	none (no result: rRNA inh HTS, DENV2 CPE rescue)
CC(C)(C)Nc1nc2nonc2nc1NC(C)(C)C	rRNA inh HTS -49 (no result: FN deposit inh, Env fusion inh)
COc1ccc2c3c(n(C)c2c1)[C@H](CO)N(S(=O)(=O)c1ccccc1)CC31CCN(C)CC1	none (no result: FN deposit inh, PGC1a acetyl inh, PglD DTNB)
COc1ccc2c3c(n(C)c2c1)[C@@H](CO)N(C(=O)c1cnccn1)CC31CN(C(C)=O)C1	none (no result: FN deposit inh, PglD DTNB, Env fusion inh)
COCC(=O)N1CC(=O)N2[C@@H](CO)[C@@H](c3ccc(C#CC4CC4)cc3)[C@@H]2C1	none (no result: PglD DTNB, Env fusion inh)
COC(=O)Nc1ccc(=O)n(Cc2c(Cl)cccc2Cl)c1	Env fusion inh 50 (no result: rRNA inh HTS, DENV2 CPE rescue)
CC(=O)c1cccc(NC(=O)COC(=O)c2n[nH]c3ccccc23)c1	rRNA inh HTS -23 (no result: FN deposit inh, PglD DTNB)
O=S(=O)(NCC1CCCO1)c1ccc(Oc2ccccc2)cc1 (stereo not drawn)	Env fusion inh 57 (no result: FN deposit inh, rRNA inh HTS, DENV2 CPE rescue)
Cc1ccc(S(=O)(=O)N(C)C[C@@H]2OCCCC[C@@H](C)Oc3ccc(NS(=O)(=O)c4cn(C)cn4)cc3C(=O)N([C@H](C)CO)C[C@H]2C)cc1	none
COc1ccccc1C(=O)N1C[C@H]2[C@@H](c3ccccc31)[C@@H](CO)N2C(=O)Cc1cccnc1	none (no result: FN deposit inh, Env fusion inh)
O=C(Nc1ccc(Cl)c(C(F)(F)F)c1)[C@@H]1CC=C[C@@H]2CCN(Cc3ccccc3)C(=O)[C@@H]21	Env fusion inh 64 (no result: PGC1a acetyl inh)
CC1=NN(c2ccc(C)c(C)c2)C(=O)/C1=C\C=C\c1ccc([N+](=O)[O-])o1	PGC1a acetyl inh 59 (no result: rRNA inh HTS, PglD DTNB)
C[C@@H]1CN([C@@H](C)CO)C(=O)c2cc(NC(=O)c3ccccc3)ccc2O[C@@H](C)CCCCO[C@@H]1CN(C)C(=O)CCC(F)(F)F	DENV2 CPE rescue 29
CCOC(=O)N/N=C(/C)c1ccc([N+](=O)[O-])o1	none (no result: FN deposit inh, Env fusion inh)
CCOc1ccc(N2C(=O)Cc3ccccc3C2=O)cc1	PGC1a acetyl inh 43
COc1ccc(CCC(C)NCc2ccc(Cl)c(Cl)c2)cc1 (stereo not drawn)	DENV2 CPE rescue inconclusive, Env fusion inh 81
C[C@@H]1CCCCO[C@@H](CN(C)S(=O)(=O)c2cn(C)cn2)[C@H](C)CN([C@@H](C)CO)C(=O)c2cc(N(C)C)ccc2O1	DENV2 CPE rescue 52.9
C[C@@H]1CCCCO[C@H](CN(C)CC2CCCCC2)[C@H](C)CN([C@H](C)CO)C(=O)c2cc(NC(=O)Nc3cccc4ccccc34)ccc2O1	none (no result: FN deposit inh)
COc1ccc(-c2ccc(C3[C@@H]4CN(S(=O)(=O)c5ccccc5C)C[C@H]3N4)cc2)cc1 (stereo partly drawn)	DENV2 CPE rescue 31! (no result: PglD DTNB, Env fusion inh)
O=C(C[C@H]1CC[C@@H](NC(=O)CC2CC2)[C@@H](CO)O1)NCc1ccc(-c2ccccc2)cc1	DENV2 CPE rescue 48
CCOC(=O)C1CCN(C(=O)c2cccc(NC3=NC4CS(=O)(=O)CC4S3)c2)CC1 (stereo not drawn)	none
CCc1ccc(/C=N/NC(=O)Cc2ccc(OC)c(OC)c2)s1	rRNA inh HTS -24 (no result: PGC1a acetyl inh)
CSc1ccccc1C(=O)C1CCCN(C(=O)CCc2cccnc2)C1 (stereo not drawn)	FN deposit inh 45
CN1C(=O)c2cc(NC(=O)Nc3ccccc3)ccc2OC[C@@H]2O[C@@H](CC(=O)O)CC[C@@H]21	DENV2 CPE rescue 57 (no result: PGC1a acetyl inh)
O=C(NCC[C@H]1CC[C@@H](NC(=O)c2ccc3c(c2)OCO3)[C@@H](CO)O1)Nc1ccc(Cl)cc1	none
CCN1C(=O)[C@H]2[C@@H](c3ccc(C)cc3)N3C(=O)N(c4cccc(Cl)c4)C(=O)[C@@]3(CC(C)C)[C@H]2C1=O	none
COc1cccc(NC(=O)Cc2cn(C)c3ccccc23)c1	none (no result: FN deposit inh, rRNA inh HTS, DENV2 CPE rescue, Env fusion inh)
O=C(N/N=C/c1ccc(F)cc1)c1ccc(-n2cnnn2)cc1	none
CCCCCc1c(-c2ccccc2OC)ncn1CCc1ccccc1OC	DENV2 CPE rescue 26, Env fusion inh 69 (no result: PGC1a acetyl inh, PglD DTNB)
CCCCOc1ccc(C(=O)Nc2ccc(S(=O)(=O)Nc3onc(C)c3C)cc2)cc1	rRNA inh HTS -24 (no result: PGC1a acetyl inh, Env fusion inh)
Cn1cccc1-c1cc(C(=O)N/N=C/c2ccccc2Cl)[nH]n1	rRNA inh HTS -22.4
COc1ccc(-c2sc3cc(OC)c(OC)cc3c2C#CC(C)(C)O)cc1	DENV2 CPE rescue 24
CNC[C@H]1Oc2ccc(NS(=O)(=O)c3cn(C)cn3)cc2CC(=O)N([C@@H](C)CO)C[C@@H]1C	none
C[C@H](CO)N1C[C@H](C)[C@H](CN(C)C(=O)C2CCCCC2)Oc2cc(-c3ccc(F)cc3)ccc2S1(=O)=O	none
O=C(/C=C/c1ccccc1)Nc1cccnc1Oc1ccccc1F	rRNA inh HTS -16.4
COc1ccc(NC(=O)N(C)C[C@@H]2Oc3ncc(C#Cc4ccccc4)cc3C(=O)N([C@H](C)CO)C[C@@H]2C)cc1	DENV2 CPE rescue inconclusive (no result: FN deposit inh)
C[C@@H]1CCCCO[C@H](CN(C)C)[C@@H](C)CN([C@H](C)CO)C(=O)c2cc(NC(=O)NC3CCCCC3)ccc2O1	none (no result: FN deposit inh)
COc1ccc(S(=O)(=O)N(C)C[C@H]2OCCCC[C@@H](C)Oc3ccc(NC(=O)Nc4cccc5ccccc45)cc3C(=O)N([C@H](C)CO)C[C@@H]2C)cc1	none (no result: FN deposit inh)
O=C(C[C@H]1CC[C@@H]2NC[C@H](O)COC[C@H]2O1)N1CCc2ccccc2C1	none
CCOC(=O)C1=NNC(C(=O)c2ccc(C)cc2)C1c1ccc(C)cc1 (stereo not drawn)	none (no result: rRNA inh HTS, DENV2 CPE rescue)
Cn1c(NCCCN2CCOCC2)nc2c1c(=O)n(Cc1ccc(Cl)cc1Cl)c(=O)n2C	Env fusion inh 63 (no result: FN deposit inh, rRNA inh HTS, DENV2 CPE rescue)

Screening data as filed in PubChem BioAssay.
